Experimental data of several laboratories.
Protocols differ between the studies behind these lines.
Target: Glycogen synthase kinase-3 alpha (GSK3A, Homo sapiens, UniProt P49840)

Compound	effect on	mode	technique	cell line	concentration	endpoint	value
Cc1ccc(NC(=O)c2ccc(C)c(C(F)(F)F)c2)cc1C#Cc1nn(C2CCC(O)CC2)c2ncnc(N)c12 (stereo not drawn)	cell-free assay	inhibitor	–	–	10 µM	remaining signal	79%
Nc1c(C(=O)NCc2ccc(C(=O)NCCCC3CCCCC3)cc2)cnn1-c1ccccc1	cell-free assay	–	competition with immobilised ligand	–	0.1 µM	remaining binding	100%
CNc1cc(Oc2cc(C(=O)Nc3cc(N4CCN(C)CC4)cc(C(F)(F)F)c3)ccc2C)ncn1	target engagement in cells	inhibitor	chemoproteomics	Huh-7	1 µM	inhibition	-23.9%
Cc1c[nH]c2nccc(Oc3c(F)cc(Nc4cc(Cl)nc(N)n4)cc3F)c12	cell-free assay	–	competition with immobilised ligand	–	0.1 µM	remaining binding	95%
Cc1cc(NC(=O)c2cccc3cc(-c4cccc5[nH]nc(N)c45)ccc23)ccc1F	enzyme activity	inhibitor	–	–	0.1 µM	activity vs control	121%
CC(C)(O)[C@H]1CC[C@H](Nc2ccc3ncc(-c4cccc(C(F)(F)F)c4)n3n2)CC1	enzyme activity	inhibitor	–	–	1 µM	remaining activity	90%
CCN(CC)c1ccc(C2=NNC(=O)CC2C)cc1[N+](=O)[O-] (stereo not drawn)	enzyme activity	inhibitor	–	–	10 µM	remaining activity	89%
O=C1NC(=O)c2cc(Nc3ccc(F)cc3)c(Nc3ccc(F)cc3)cc21	cell-free assay	inhibitor	–	–	0.5 µM	remaining signal	88.2%
C[C@@H]1CN(c2cc(-c3n[nH]c4ccc(OC5(C)CC5)cc34)ncn2)C[C@H](C)O1	cell-free assay	–	competition with immobilised ligand	–	0.1 µM	remaining binding	100%
Cn1cnc(Br)c1C1=CN(c2ncnc3[nH]cnc23)CCS1	enzyme activity	inhibitor	radiometric	–	50 nM	inhibition	14.8%
CNC(=O)c1cc(Oc2ccc(NC(=O)Nc3ccc(Cl)c(C(F)(F)F)c3)cc2)ccn1	cell-free assay	–	–	–	0.5 µM	remaining signal	103%
Cc1sc(C(=O)NC2COC2)cc1-n1cc(NC(=O)Nc2c(F)cccc2Cl)cn1	enzyme activity	inhibitor	–	–	10 µM	remaining activity	128%
O=C1Nc2ccc(Cl)cc2C1=Cc1cc(Cl)c(O)c(Cl)c1	cell-free assay	–	–	–	0.5 µM	remaining signal	76.1%
Cc1cc(-n2nc(Cc3cc(F)cc(C(F)(F)F)c3)nc2C)ccc1C(N)=O	cell-free assay	–	competition with immobilised ligand	–	1 µM	remaining binding	97%
CCN(CC)CCNC(=O)c1c(C)[nH]c(/C=C2\C(=O)Nc3ccc(F)cc32)c1C	enzyme activity	inhibitor	–	–	10 µM	inhibition	36%
O=C(Nc1cnn(-c2csc(C(=O)NC3COC3)c2)c1)Nc1c(F)cccc1Cl	enzyme activity	inhibitor	–	–	5 µM	remaining activity	93.5%
C=CC(=O)Nc1cc(Nc2nccc(Nc3cc(Cl)c(F)cc3C(C)(C)O)n2)c(OC)cc1N1CC[C@@H](N(C)C)C1	enzyme activity	inhibitor	–	–	1 µM	inhibition	0%
Cc1ccc(Nc2nccc(N(C)c3ccc4c(C)n(C)nc4c3)n2)cc1S(N)(=O)=O	enzyme activity	inhibitor	–	–	0.3 µM	inhibition	-12%
N#CCCc1ccc2c(c1)-c1[nH]c3ccc([N+](=O)[O-])cc3c1CC(=O)N2	cell-free assay	–	–	–	0.5 µM	remaining signal	0.804%
Cc1nc(Cc2cccc(C(F)(F)F)c2)sc1-c1ccc(C(N)=O)nc1	cell-free assay	–	competition with immobilised ligand	–	1 µM	remaining binding	82%
CC(C)(C)c1nc(-c2cccc(NS(=O)(=O)c3c(F)cccc3F)c2F)c(-c2ccnc(N)n2)s1	enzyme activity	inhibitor	radiometric	–	1 µM	remaining activity	97%
CS(=O)(=O)N1CCCC(NC(=O)[C@H](CCC2CCCCC2)NC(=O)c2ccc(CNC(=O)c3cnc4ccccn34)cc2)C1 (stereo partly drawn)	cell-free assay	–	competition with immobilised ligand	–	0.1 µM	remaining binding	100%
CCCOc1ccc(OC)c(F)c1C(=O)c1ccc(C(=O)N[C@@H]2CNC[C@H]2NC(=O)c2ccc3[nH]ncc3c2)cc1	enzyme activity	inhibitor	–	–	10 µM	remaining activity	89%
O=C(Nc1cnc(Oc2ccc(F)cc2)nc1)N1CCc2ncccc2[C@@H]1c1ccc(F)cc1	cell-free assay	–	competition with immobilised ligand	–	1 µM	remaining binding	93%
COc1cc2ncnc(Nc3ccc(Oc4ccccc4)cc3C)c2cc1OC	enzyme activity	inhibitor	–	–	1 µM	inhibition	4%
c1ccc(CNc2nc(N3CCOc4ccccc43)nc3c2CCCC3)cc1	target engagement in cells	inhibitor	chemoproteomics	–	20 mM	inhibition	0%
CN([C@@H]1CCc2c(CC(=O)O)c3cc(S(C)(=O)=O)ccc3n2C1)S(=O)(=O)c1ccc(F)cc1	cell-free assay	–	competition with immobilised ligand	–	1 µM	remaining binding	100%
